Reference: ChEMBL document CHEMBL1142176, “Antileishmanial effect of 3-aminooxy-1-aminopropane is due to polyamine depletion” (Antimicrob Agents Chemother, 2007)
Activity calls are given as the source filed them. No cut-off for these calls is given here.

Experiments:
Leishmania donovani [1] = test: Growth inhibition of wild type Leishmania donovani AG83 amastigotes in J774A.1 after 5 days by luciferase reporter assay; conditions: AG83, J774.A1, 120 h
Leishmania donovani [2] = test: Growth inhibition of wild type Leishmania donovani AG83 promastigotes after 72 hrs by MTT method; conditions: AG83, 72 h
Leishmania donovani [3] = test: Reduction of spermidine level in Leishmania donovani promastigotes at 50 uM after 48 hrs relative to control; type: functional; design: scale not given: the % may be the effect or the level left
How it was run: (§1)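 Log-phase promastigotes (1 x 10^7) were exposed 48 h and pelleted at 2,000 x g, 4°C. Acid extracts were dansyl-chloride derivatized before column and analysed by C18 reversed-phase HPLC. Values are vs untreated controls, mean ± SD (n = 3), Student's t test, P < 0.05.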

Leishmania donovani [4] = test: Reduction of putrescine level in Leishmania donovani promastigotes at 50 uM for after 48 hrs relative to control; type: functional; design: scale not given: the % may be the effect or the level left
How it was run: as §1

Leishmania donovani [5] = test: Growth inhibition of Leishmania donovani SAG-resistant R2 LV patient isolate amastigotes in J774A.1 cells after 5 days; type: functional, organism-based; conditions: J774.A1, 120 h
How it was run: (§2)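 J774A.1 murine macrophages kept at 37°C in RPMI 1640 with 10% FBS. 1 x 10^5 cells per well were infected with 1 x 10^6 stationary-phase luciferase-expressing (pGL-NEO LUC) promastigotes in M-199 with 10% FBS. Free parasites were washed off after 3 h, then drug was added at a range of concentrations for 5 days. Luciferase was read from washed adherent macrophages, and IC50 was taken from a concentration vs RLU plot.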

Leishmania donovani [6] = test: Growth inhibition of Leishmania donovani promastigotes S1 LV patient isolate in J774A.1 cells after 5 days; type: functional, organism-based
Leishmania donovani [7] = test: Growth inhibition of Leishmania donovani SAG-resistant GE1 LV patient isolate promastigotes in J774A.1 cells after 5 days; type: functional, organism-based
Leishmania donovani [8] = test: Growth inhibition of Leishmania donovani amastigotes S1 LV patient isolate in J774A.1 cells after 5 days; type: functional, organism-based; conditions: J774.A1, 120 h
How it was run: as §2

Leishmania donovani [9] = test: Growth inhibition of Leishmania donovani SAG-resistant GE1 LV patient isolate amastigotes in J774A.1 cells after 5 days; type: functional, organism-based; conditions: J774.A1, 120 h
How it was run: as §2

Leishmania donovani [10] = test: Reversal of growth inhibition of Leishmania donovani promastigotes at 50uM after 48 hrs of 1 mM putrescine treatment; type: functional, organism-based
How it was run: (§3)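 Promastigotes grown at 22°C in M-199 (Hanks' salts, 25 mM HEPES, 10% FBS, 100 µg/ml gentamicin) with 50 µM drug. 1 mM putrescine or spermidine was added after 24 h or 48 h of treatment. Growth was followed over 120 h by hemocytometer counts every 24 h. Mean ± SD of three determinations.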

Leishmania donovani [11] = test: Reversal of growth inhibition of Leishmania donovani promastigotes at 50 uM after 24 hrs of 1 mM spermidine treatment; type: functional, organism-based
How it was run: as §3

Leishmania donovani [12] = test: Reduction of trypanothione level in Leishmania donovani promastigotes at 50 uM after 48 hrs relative to control; type: functional; design: scale not given: the % may be the effect or the level left
How it was run: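 Log-phase promastigotes were treated 48 h before harvest, compared with untreated controls. Mean ± SD, n = 3, Student's t test.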

Leishmania donovani [13] = test: Reversal of growth inhibition of Leishmania donovani promastigotes at 50 uM after 48 hrs of 1 mM spermidine treatment; type: functional, organism-based
How it was run: as §3

Leishmania donovani [14] = test: Growth inhibition of Leishmania donovani SAG-resistant R1 LV patient isolate promastigotes in J774A.1 cells after 5 days; type: functional, organism-based
Leishmania donovani [15] = test: Growth inhibition of Leishmania donovani AG83 amastigotes transfected with episomal ODC gene construct overproducing ODC; type: functional, organism-based
J774.A1 = test: Growth inhibition of J774A.1 macrophage cells after 24 hrs by MTT method; type: functional, cell-based; conditions: Mus musculus, J774.A1, 24 h
How it was run: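 J774A.1 murine macrophages kept at 37°C in RPMI 1640 with 10% FBS. Viability was read 24 h after drug addition.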

Leishmania donovani [16] = test: Growth inhibition of Leishmania donovani SAG-resistant R1 LV patient isolate amastigotes in J774A.1 cells after 5 days; type: functional, organism-based; conditions: J774.A1, 120 h
How it was run: as §2

Leishmania donovani [17] = test: Growth inhibition of Leishmania donovani SAG-resistant R2 LV patient isolate promastigotes in J774A.1 cells after 5 days; type: functional, organism-based
Leishmania donovani [18] = test: Growth inhibition of Leishmania donovani AG83 promastigotes transfected with episomal ODC gene construct overproducing ODC; type: functional, organism-based
How it was run: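 Late-log-phase promastigotes, cultured at 22°C in M-199 (Hanks' salts, 25 mM HEPES, 10% FBS, gentamicin), were exposed to drug for 72 h. MTT was then added for 4 h, the reaction was stopped with acidic isopropanol, and absorbance was read at 570 nm to give IC50. Two or more independent experiments were run in triplicate.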

[19] = target: T1, Ornithine decarboxylase (Leishmania donovani) (UniProt P27116); test: Inhibition of ODC in Leishmania donovani promastigotes at 50 uM after 48 hrs
T1 sequence (whole entry): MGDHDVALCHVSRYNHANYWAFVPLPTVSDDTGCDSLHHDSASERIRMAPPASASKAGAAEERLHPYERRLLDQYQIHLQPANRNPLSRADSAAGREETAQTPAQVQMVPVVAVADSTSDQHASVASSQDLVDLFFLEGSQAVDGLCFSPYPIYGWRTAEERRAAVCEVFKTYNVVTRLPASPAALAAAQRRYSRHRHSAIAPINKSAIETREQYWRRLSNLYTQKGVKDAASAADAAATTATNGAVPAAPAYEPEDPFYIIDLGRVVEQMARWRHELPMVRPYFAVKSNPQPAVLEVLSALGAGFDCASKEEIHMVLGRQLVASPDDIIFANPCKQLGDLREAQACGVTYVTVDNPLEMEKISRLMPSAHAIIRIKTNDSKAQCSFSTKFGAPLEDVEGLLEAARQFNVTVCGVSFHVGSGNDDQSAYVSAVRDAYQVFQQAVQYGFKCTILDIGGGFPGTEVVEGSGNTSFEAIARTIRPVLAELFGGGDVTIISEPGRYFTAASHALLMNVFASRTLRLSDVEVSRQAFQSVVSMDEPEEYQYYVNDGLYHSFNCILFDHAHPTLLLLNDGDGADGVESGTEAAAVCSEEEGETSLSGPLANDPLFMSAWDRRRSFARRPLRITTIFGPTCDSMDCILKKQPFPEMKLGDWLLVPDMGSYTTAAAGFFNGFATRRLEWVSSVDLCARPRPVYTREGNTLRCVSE
How it was run: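 Late-log promastigotes (1 x 10^7) were treated 48 h, then washed in PBS and freeze-thaw lysed in 50 mM Tris-HCl pH 7.5, 10 µM EDTA, 2.5 mM DTT. Released 14CO2 is expressed as nmol CO2/mg protein/h (Bradford). Mean ± SD, n = 3.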

Leishmania donovani [20] = test: Reversal of growth inhibition of Leishmania donovani promastigotes at 50uM after 24 hrs of 1 mM putrescine treatment; type: functional, organism-based
How it was run: as §3

NCCCC(N)(C(=O)O)C(F)F (stereo not drawn) [EFLORNITHINE]
IC50 (Leishmania donovani [1]): 50 µM | IC50 (Leishmania donovani [2]): > 10000 µM

NCCCON
Activity (Leishmania donovani [3]): 44% | IC50 (Leishmania donovani [1]): 5 µM | Activity (Leishmania donovani [4]): 70% | IC50 (Leishmania donovani [5]): > 200 µM | IC50 (Leishmania donovani [6]): 19 µM | IC50 (Leishmania donovani [7]): > 400 µM | IC50 (Leishmania donovani [8]): 10 µM | IC50 (Leishmania donovani [9]): > 200 µM | Activity (Leishmania donovani [10]): Active | Activity (Leishmania donovani [11]): Active | Activity (Leishmania donovani [12]): 79% | Activity (Leishmania donovani [13]): Active | IC50 (Leishmania donovani [14]): > 400 µM | IC50 (Leishmania donovani [2]): 42 µM | IC50 (Leishmania donovani [15]): > 100 µM | IC50 (J774.A1): > 200 µM | IC50 (Leishmania donovani [16]): > 200 µM | IC50 (Leishmania donovani [17]): 46 µM | IC50 (Leishmania donovani [18]): 155 µM | inhibition [19]: 76% | Activity (Leishmania donovani [20]): Active
